In ChEMBL document CHEMBL2380270, “Radiosynthesis and first evaluation in mice of [(18)F]NS14490 for molecular imaging of α7 nicotinic acetylcholine receptors” (Bioorg Med Chem, 2013):

Assays:
Stomach [1] = assay: Biodistribution in CD1 mouse stomach at 200 to 300 kBq, iv measured at 30 mins by gamma counting analysis; type: ADME, organism-based; details: in vivo, 0.5 h
Outline: (§1)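 Female CD-1 mice received 200–300 kBq [18F]radiotracer intravenously. Blood and urine were sampled under anaesthesia, then mice were killed by cervical dislocation at 5, 15, 30 or 60 min p.i. (n = 3; control at 60 min n = 7). Organs were removed and weighed, activity was gamma-counted, and uptake was expressed as % injected dose per g wet tissue.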

Mus musculus [2] = assay: Biodistribution in CD1 mouse thymus at 200 to 300 kBq, iv measured at 5 mins by gamma counting analysis; type: ADME, organism-based; details: in vivo
Outline: (§2)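 Female CD-1 mice given 200–300 kBq tracer intravenously. Animals anaesthetised for blood and urine sampling, then killed by cervical dislocation at 5, 15, 30 or 60 min (n = 3 per time; n = 7 at 60 min). Organs removed and weighed, activity gamma-counted, expressed as % injected dose per g wet weight. Blocking arm: 10 mg/kg i.p. in 0.9% saline, 10 min before tracer; two-tailed unpaired t test versus control.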

Zone of skin [3] = assay: Biodistribution in CD1 mouse skin at 200 to 300 kBq, iv measured at 5 mins by gamma counting analysis; type: ADME, organism-based; details: in vivo; outline: as §1
Mus musculus [4] = assay: Biodistribution in CD1 mouse thymus at 200 to 300 kBq, iv measured at 60 mins by gamma counting analysis in presence of SSR180711; type: ADME, organism-based; details: in vivo, 1 h; outline: as §2
Mus musculus [5] = assay: Biodistribution in CD1 mouse adrenal at 200 to 300 kBq, iv measured at 60 mins by gamma counting analysis in presence of SSR180711; type: ADME, organism-based, Adrenal gland; details: in vivo, 1 h
Outline: (§3)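 Blocking study in female CD-1 mice, n = 7 per blocker, with a matching control group. SSR180711 or NS6740 given at 10 mg kg⁻¹ ip in 0.9% saline 10 min before iv radiotracer (200–300 kBq). Organs taken at 60 min p.i., weighed and gamma-counted; uptake as % ID per g wet weight. Compared with control by two-tailed independent Student's t test.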

Mus musculus [6] = assay: Biodistribution in CD1 mouse small intestine at 200 to 300 kBq, iv measured at 30 mins by gamma counting analysis; type: ADME, organism-based; details: in vivo, 0.5 h; outline: as §1
Blood [7] = assay: Biodistribution in CD1 mouse blood at 200 to 300 kBq, iv measured at 60 mins by gamma counting analysis in presence of SSR180711; type: ADME, organism-based; details: in vivo, 1 h; outline: as §3
Mus musculus [8] = assay: Biodistribution in CD1 mouse small intestine at 200 to 300 kBq, iv measured at 60 mins by gamma counting analysis; type: ADME, organism-based; details: in vivo, 1 h; outline: as §1
Lung [9] = assay: Biodistribution in CD1 mouse lung at 200 to 300 kBq, iv measured at 60 mins by gamma counting analysis; type: ADME, organism-based; details: in vivo, 1 h; outline: as §1
Stomach [10] = assay: Biodistribution in CD1 mouse stomach at 200 to 300 kBq, iv measured at 5 mins by gamma counting analysis; type: ADME, organism-based; details: in vivo; outline: as §1
Urinary bladder = assay: Biodistribution in CD1 mouse bladder at 200 to 300 kBq, iv measured at 15 mins by gamma counting analysis; type: ADME, organism-based; details: in vivo, 0.25 h
Outline: (§4)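 Female CD-1 mice, 200–300 kBq radiotracer given iv, n = 3 per time point. Animals anaesthetised for blood and urine sampling, then killed by cervical dislocation at 5, 15, 30 or 60 min p.i. Organs removed, weighed and gamma-counted; uptake expressed as % injected dose per g wet tissue.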

Heart [11] = assay: Biodistribution in CD1 mouse heart at 200 to 300 kBq, iv measured at 60 mins by gamma counting analysis in presence of SSR180711; type: ADME, organism-based; details: in vivo, 1 h; outline: as §3
Stomach [12] = assay: Biodistribution in CD1 mouse stomach at 200 to 300 kBq, iv measured at 60 mins by gamma counting analysis in presence of SSR180711; type: ADME, organism-based; details: in vivo, 1 h
Outline: (§5)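 Blocking design in female CD-1 mice, n = 7 per group. The blocker was given at 10 mg kg^-1 i.p. in 0.9% saline 10 min before i.v. 200–300 kBq [18F]radiotracer. Mice were killed at 60 min p.i. and organs weighed and gamma-counted as % ID per g wet weight. Blocked groups were compared with controls by two-tailed independent Student's t test.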

Pancreas = assay: Biodistribution in CD1 mouse pancreas at 200 to 300 kBq, iv measured at 5 mins by gamma counting analysis; type: ADME, organism-based; details: in vivo; outline: as §1
Muscle tissue = assay: Biodistribution in CD1 mouse muscle at 200 to 300 kBq, iv measured at 60 mins by gamma counting analysis; type: ADME, organism-based; details: in vivo, 1 h; outline: as §1
Heart [13] = assay: Biodistribution in CD1 mouse heart at 200 to 300 kBq, iv measured at 15 mins by gamma counting analysis; type: ADME, organism-based; details: in vivo, 0.25 h; outline: as §4
Zone of skin [14] = assay: Biodistribution in CD1 mouse skin at 200 to 300 kBq, iv measured at 30 mins by gamma counting analysis; type: ADME, organism-based; details: in vivo, 0.5 h; outline: as §1
Mus musculus [15] = assay: Biodistribution in CD1 mouse large intestine at 200 to 300 kBq, iv measured at 30 mins by gamma counting analysis; type: ADME, organism-based; details: in vivo, 0.5 h; outline: as §4
Lung [16] = assay: Biodistribution in CD1 mouse lung at 200 to 300 kBq, iv measured at 30 mins by gamma counting analysis; type: ADME, organism-based; details: in vivo, 0.5 h; outline: as §1
Heart [17] = assay: Biodistribution in CD1 mouse heart at 200 to 300 kBq, iv measured at 30 mins by gamma counting analysis; type: ADME, organism-based; details: in vivo, 0.5 h; outline: as §4
Liver = assay: Biodistribution in CD1 mouse liver at 200 to 300 kBq, iv measured at 60 mins by gamma counting analysis in presence of SSR180711; type: ADME, organism-based; details: in vivo, 1 h; outline: as §5
Femur = assay: Biodistribution in CD1 mouse femur at 200 to 300 kBq, iv measured at 15 mins by gamma counting analysis; type: ADME, organism-based; details: in vivo, 0.25 h; outline: as §4
Blood [18] = assay: Biodistribution in CD1 mouse blood at 200 to 300 kBq, iv measured at 5 mins by gamma counting analysis; type: ADME, organism-based; details: in vivo; outline: as §4
Spleen = assay: Biodistribution in CD1 mouse spleen at 200 to 300 kBq, iv measured at 5 mins by gamma counting analysis; type: ADME, organism-based; details: in vivo; outline: as §1
Brain = assay: Biodistribution in CD1 mouse brain at 200 to 300 kBq, iv measured at 60 mins by gamma counting analysis; type: ADME, organism-based; details: in vivo, 1 h; outline: as §4

SMILES: O=C(Oc1ccc(Br)cc1)N1CCN2CCC1CC2 [SSR180711]
- Drug uptake (Stomach [1]): 7.29 % ID/g
- Drug uptake (Mus musculus [2]): 1.95 % ID/g
- Drug uptake (Zone of skin [3]): 0.81 % ID/g
- Drug uptake (Mus musculus [4]): 2.47 % ID/g
- Drug uptake (Mus musculus [5]): 3.65 % ID/g
- Drug uptake (Mus musculus [6]): 11 % ID/g
- Drug uptake (Blood [7]): 0.78 % ID/g
- Drug uptake (Mus musculus [8]): 16.1 % ID/g
- Drug uptake (Lung [9]): 4.88 % ID/g
- Drug uptake (Stomach [10]): 3.92 % ID/g
- Drug uptake (Urinary bladder): 2.19 % ID/g
- Drug uptake (Heart [11]): 1.81 % ID/g
- Drug uptake (Stomach [12]): 7.76 % ID/g
- Drug uptake (Pancreas): 5.16 % ID/g
- Drug uptake (Muscle tissue): 1 % ID/g
- Drug uptake (Heart [13]): 2.96 % ID/g
- Drug uptake (Zone of skin [14]): 1.23 % ID/g
- Drug uptake (Mus musculus [15]): 2.7 % ID/g
- Drug uptake (Lung [16]): 6.78 % ID/g
- Drug uptake (Heart [17]): 2.41 % ID/g
- Drug uptake (Liver): 6.45 % ID/g
- Drug uptake (Femur): 2.15 % ID/g
- Drug uptake (Blood [18]): 1.6 % ID/g
- Drug uptake (Spleen): 4.22 % ID/g
- Drug uptake (Brain): 0.18 % ID/g
